Measured values gathered from unrelated publications.
Protocols differ between the studies behind these lines. Values after ≈ are worked out from the molar mass of the structure shown.

| SMILES | organism | assay | test system | setting | endpoint | value |
| --- | --- | --- | --- | --- | --- | --- |
| CN[C@H](CC(C)C)C(=O)N[C@H]1C(=O)N[C@@H](CC(N)=O)C(=O)N[C@H]2C(=O)N[C@H]3C(=O)N[C@H](C(=O)N[C@H](C(=O)O)c4cc(O)cc(O)c4-c4cc3ccc4O)[C@H](O)c3ccc(c(Cl)c3)Oc3cc2cc(c3O[C@@H]2O[C@H](CO)[C@@H](O)[C@H](O)[C@H]2O[C@H]2C[C@](C)(N)[C@H](O)[C@H](C)O2)Oc2ccc(cc2Cl)[C@H]1O | Clostridioides difficile | microbial growth, broth dilution | – | 24 h | MIC | 1 mg/L |
| O=[N+]([O-])c1ccc(C2=[N+]([O-])c3ccccc3N3CCN=C23)cc1 | Clostridioides difficile | microbial growth | – | – | MIC90 | ≤ 0.06 mg/L |
| CC(C)(C)C(=O)OCOP(=O)(COCCn1cnc2c(N)ncnc21)OCOC(=O)C(C)(C)C | Hepatitis B virus | viral replication, qPCR | HepG2.2.15 | 14 days | IC50 | 0.88 µM |
| [O-][N+]1=C(c2ccc(Cl)cc2)C2=NCCN2c2ccccc21 | Fusobacterium nucleatum | microbial growth | – | – | MIC50 | ≤ 0.06 mg/L |
| O=C1Cc2ccccc2C(=O)N1O | Hepatitis B virus | viral replication, inhibitor, qPCR | HepDES19 | 72 h | EC50 | 4.2 µM |
| Cc1ncc([N+](=O)[O-])n1CCO | Clostridioides difficile | microbial growth | – | – | MIC50 | 0.25 mg/L (≈ 1.46 µM) |
| O=C(NCc1ccc2c(c1)OCO2)c1ccc(Br)cc1F | Saccharomyces cerevisiae | microbial growth | BY4743 | 72 h | MIC | > 200 µM |
| C[C@@H]1C[C@@H]([C@H](O)CC2CC(=O)NC(=O)C2)C(=O)[C@@H](C)C1 | Saccharomyces cerevisiae | microbial growth | – | – | MIC | 3 µM |
| CCN1CCN(C(=O)N[C@@H](C(=O)N[C@@H]2C(=O)N3C(C(=O)O)=C(CSc4nnnn4C)CS[C@H]23)c2ccc(O)cc2)C(=O)C1=O | Clostridioides difficile | microbial growth, broth dilution | – | 24 h | MIC | 100 mg/L |
| N#C[C@]1(CO)O[C@@H](n2cnc3c(=O)[nH]c(N)nc32)C[C@@H]1O | Hepatitis B virus | viral replication, qPCR | HepG2.2.15 | 14 days | IC50 | 0.0005 µM |
| CC(C)OC(=O)[C@H](C)N[P@](=O)(CO[C@H](C)Cn1cnc2c(N)ncnc21)Oc1ccccc1 | Hepatitis B virus | viral replication, inhibitor | HepG2.2.15 | 1 µM, 6 days | inhibition | ~65% |
| C=C1[C@H](CO)[C@@H](O)C[C@@H]1n1cnc2c(=O)[nH]c(N)nc21 | Hepatitis B virus | viral replication, qPCR | HepG2.2.15 | 14 days | IC50 | 0.003 µM |
| CC[C@H](C)C[C@H](C)CCCCCCCCC(=O)N[C@H]1C[C@@H](O)[C@@H](NCCN)NC(=O)[C@@H]2[C@@H](O)CCN2C(=O)[C@H]([C@H](O)CCN)NC(=O)[C@H]([C@H](O)[C@@H](O)c2ccc(O)cc2)NC(=O)[C@@H]2C[C@@H](O)CN2C(=O)[C@H]([C@@H](C)O)NC1=O | Saccharomyces cerevisiae | microbial growth, broth dilution | S288C | – | MIC | 0.25 mg/L |
| C[C@H]1COCCN1c1nc(NCc2cccnc2C(F)(F)F)c2cccnc2n1 | Clostridioides difficile | microbial growth, broth dilution | 630 | – | MIC | 64 mg/L |
| CC(C)OC(=O)OCOP(=O)(CO[C@H](C)Cn1cnc2c(N)ncnc21)OCOC(=O)OC(C)C | Hepatitis B virus | viral replication, qPCR | HepG2.2.15 | 14 days | IC50 | 0.2 µM |
